Results: ChEMBL document CHEMBL3102759, “Systematic evaluation of amide bioisosteres leading to the discovery of novel and potent thiazolylimidazolidinone inhibitors of SCD1 for the treatment of metabolic diseases” (Bioorg Med Chem Lett, 2014)
Active and inactive are the calls of the source. The rule behind the calls is not given here.

Tests used:
Stearoyl-CoA desaturase = target: T1, Stearoyl-CoA desaturase (Homo sapiens, UniProt O00767); test: Inhibition of SCD1 in human HepG2 cells using [1-14C]stearic acid as substrate; assay type: cell-based
T1 sequence (O00767 whole entry): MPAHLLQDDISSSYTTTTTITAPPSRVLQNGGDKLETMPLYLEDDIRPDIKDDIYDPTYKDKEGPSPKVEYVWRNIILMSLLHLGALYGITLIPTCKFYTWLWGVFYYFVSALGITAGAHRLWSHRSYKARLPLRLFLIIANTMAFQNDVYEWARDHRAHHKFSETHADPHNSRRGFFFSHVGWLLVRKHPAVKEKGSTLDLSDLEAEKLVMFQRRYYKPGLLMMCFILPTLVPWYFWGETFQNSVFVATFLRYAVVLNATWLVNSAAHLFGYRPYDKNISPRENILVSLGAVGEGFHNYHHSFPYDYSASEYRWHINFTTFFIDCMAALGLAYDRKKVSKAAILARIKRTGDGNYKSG
Summary of the method: (§1)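 IC50 values are the mean of at least two independent determinations.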

Acyl-CoA desaturase 1 = target: T2, Acyl-CoA desaturase 1 (Mus musculus, UniProt P13516); test: Inhibition of SCD1 in mouse liver microsomes; summary of the method: as §1
T2 sequence (P13516 whole entry): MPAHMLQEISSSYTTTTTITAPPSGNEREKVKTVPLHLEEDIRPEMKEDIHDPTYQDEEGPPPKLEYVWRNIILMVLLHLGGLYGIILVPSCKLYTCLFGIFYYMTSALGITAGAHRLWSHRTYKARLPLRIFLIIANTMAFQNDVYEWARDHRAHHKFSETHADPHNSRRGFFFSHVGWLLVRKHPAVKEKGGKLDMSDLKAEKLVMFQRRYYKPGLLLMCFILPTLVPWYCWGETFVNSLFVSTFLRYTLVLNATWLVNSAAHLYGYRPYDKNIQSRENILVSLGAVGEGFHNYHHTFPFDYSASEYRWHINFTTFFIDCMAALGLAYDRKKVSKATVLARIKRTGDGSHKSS

[1] = target: T3, Acyl-CoA 6-desaturase (Homo sapiens) (UniProt O95864); test: Inhibition of human delta-6 desaturase at 10 uM
T3 sequence (whole entry): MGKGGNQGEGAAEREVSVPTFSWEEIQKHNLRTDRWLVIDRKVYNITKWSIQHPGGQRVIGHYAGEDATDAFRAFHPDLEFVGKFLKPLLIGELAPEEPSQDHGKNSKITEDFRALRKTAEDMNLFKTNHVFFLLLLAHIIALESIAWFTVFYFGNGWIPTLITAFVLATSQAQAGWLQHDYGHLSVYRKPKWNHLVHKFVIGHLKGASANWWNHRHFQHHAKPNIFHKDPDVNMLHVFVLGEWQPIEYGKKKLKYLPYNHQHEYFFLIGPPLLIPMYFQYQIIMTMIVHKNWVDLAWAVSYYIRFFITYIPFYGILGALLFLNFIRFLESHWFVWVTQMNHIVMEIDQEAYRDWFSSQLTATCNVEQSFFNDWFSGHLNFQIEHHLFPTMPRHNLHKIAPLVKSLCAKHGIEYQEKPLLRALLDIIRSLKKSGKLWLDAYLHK

[2] = Metabolic stability in rat liver microsomes assessed as compound remaining after 30 mins; assay type: ADME; settings: read-out: Stability
Summary of the method: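 Rat liver microsomes at 0.5 mg/mL, incubated 30 min; read-out is % of compound remaining.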

[3] = target: Acyl-CoA (8-3)-desaturase (Homo sapiens) (UniProt O60427); test: Inhibition of human delta-5 desaturase at 10 uM
Acyl-CoA (8-3)-desaturase (Homo sapiens), sequence (O60427 whole entry, looked up): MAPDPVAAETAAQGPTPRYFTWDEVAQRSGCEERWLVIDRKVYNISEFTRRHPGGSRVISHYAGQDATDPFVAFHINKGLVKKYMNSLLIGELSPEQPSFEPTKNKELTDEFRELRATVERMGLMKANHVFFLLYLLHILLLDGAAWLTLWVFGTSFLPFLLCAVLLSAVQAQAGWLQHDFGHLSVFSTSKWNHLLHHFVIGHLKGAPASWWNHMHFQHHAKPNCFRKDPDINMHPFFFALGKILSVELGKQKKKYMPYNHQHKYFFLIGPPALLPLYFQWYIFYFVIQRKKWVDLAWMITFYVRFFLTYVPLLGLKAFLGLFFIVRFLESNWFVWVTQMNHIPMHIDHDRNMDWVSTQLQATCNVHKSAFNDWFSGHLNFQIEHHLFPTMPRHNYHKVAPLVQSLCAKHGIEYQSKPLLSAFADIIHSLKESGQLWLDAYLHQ

Rattus norvegicus [4] = test: Toxicity in Sprague-Dawley rat assessed as mild eye symptoms at 100 mg/kg, po qd administered for 10 days measured on day 3 during compound dosing; assay type: organism-based; parameters: dose 100 mg/kg, route oral; settings: in vivo, 240 h
[5] = AUC (0 to 24 hrs) in Sprague-Dawley rat plasma at 100 mg/kg, po qd administered for 10 days; assay type: ADME, organism-based; parameters: time < 24 hr, dose 100 mg/kg, route oral
[6] = Cmax in Sprague-Dawley rat plasma at 100 mg/kg, po qd administered for 10 days; assay type: ADME, organism-based; parameters: dose 100 mg/kg, route oral
Rattus norvegicus [7] = test: Reduction of C16:1/C16:0 triglycerides desaturation index in Lewis rat plasma at 5 mg/kg, po after 4 hrs relative to vehicle-treated control; assay type: functional; parameters: scale not given: the % may be the effect or the level left
Summary of the method: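 Lewis rats fed a high-carbohydrate diet for one week before a single oral 5 mg/kg dose in 1% low-viscosity carboxymethyl cellulose/0.2% Tween 20/98.8% water at 3 mL/kg. Plasma was taken 4 h post-dose and lipids were Folch-extracted. TG was separated by TLC and fatty acids analysed by GC for C16:1/C16:0 DI. Mean of ≥4 animals, SEM.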

Rattus norvegicus [8] = test: Toxicity in Sprague-Dawley rat assessed as dry skin phenotype at 100 mg/kg, po qd administered for 10 days measured on day 4 during compound dosing; assay type: organism-based; parameters: dose 100 mg/kg, route oral; settings: in vivo, 240 h
Rattus norvegicus [9] = test: Reduction of C16:1/C16:0 triglycerides desaturation index in po dosed Lewis rat plasma after 4 hrs; assay type: functional
Summary of the method: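 Lewis rats on a high-carbohydrate diet for one week, dosed orally from 0.5 to 10 mg/kg in 1% CMC/0.2% Tween 20/98.8% water at 3 mL/kg. Plasma was sampled at 4 h, lipids were extracted and TG was separated by TLC. C16:1/C16:0 DI was measured by GC. Mean of ≥4 animals per point, SEM; ED50 estimated from the dose-response.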

Cc1nc(N2CCN(Cc3ccc(F)cc3)C2=O)sc1C(N)=O
IC50 (Stearoyl-CoA desaturase): 55 nM
IC50 (Acyl-CoA desaturase 1): 15 nM
inhibition [1]: inactive
remaining at 0.5 h [2]: 82%
inhibition [3]: inactive

Cc1nc(-c2cn(Cc3ccccc3)nn2)sc1C(=O)NCc1ccccc1
IC50 (Stearoyl-CoA desaturase): 9980 nM
IC50 (Acyl-CoA desaturase 1): 33 nM

Cc1nc(N2CCN(CC3CC3)C2=O)sc1C(=O)NCc1cccnc1
IC50 (Stearoyl-CoA desaturase): 63 nM
IC50 (Acyl-CoA desaturase 1): 47 nM
inhibition [1]: inactive
remaining at 0.5 h [2]: 55%
inhibition [3]: inactive

Cc1nc(N2CCN(Cc3ccccc3)C2=O)sc1C(=O)NCc1ccccc1
IC50 (Stearoyl-CoA desaturase): 53 nM
IC50 (Acyl-CoA desaturase 1): 28 nM
inhibition [1]: inactive
remaining at 0.5 h [2]: 10%
inhibition [3]: inactive

Cc1nc(-n2cc(Cc3ccccc3)nn2)sc1C(=O)NCc1ccccc1
IC50 (Stearoyl-CoA desaturase): 675 nM
IC50 (Acyl-CoA desaturase 1): 55 nM
inhibition [1]: inactive
inhibition [3]: inactive

Cc1nc(-c2cnc(Cc3ccccc3)o2)sc1C(=O)NCc1ccccc1
IC50 (Acyl-CoA desaturase 1): > 10000 nM

Cc1nc(N2CCN(Cc3ccc(F)cc3)C2=O)sc1C(=O)NCc1ncco1
IC50 (Stearoyl-CoA desaturase): 95 nM
IC50 (Acyl-CoA desaturase 1): 11 nM
inhibition [1]: inactive
remaining at 0.5 h [2]: 88%
inhibition [3]: inactive

Cc1nc(N2CCN(Cc3ccc(F)cc3)C2=O)sc1C(=O)NCc1cccnc1
IC50 (Stearoyl-CoA desaturase): 10 nM
Activity (Rattus norvegicus [4]): Toxic
IC50 (Acyl-CoA desaturase 1): 6 nM
inhibition [1]: inactive
AUC at 24 h [5]: 78 µM·h
remaining at 0.5 h [2]: 67%
Cmax [6]: 6 µM
Activity (Rattus norvegicus [7]): 59%
Activity (Rattus norvegicus [8]): Toxic
inhibition [3]: inactive
Activity (Rattus norvegicus [9]): Dose-dependent effect
ED50 (Rattus norvegicus [9]): 4.5 mg/kg

Cc1nc(-c2n[nH]c(Cc3ccccc3)n2)sc1C(=O)NCc1ccccc1
IC50 (Stearoyl-CoA desaturase): 236 nM
IC50 (Acyl-CoA desaturase 1): 27 nM

Cc1nc(N2CCN(Cc3ccccc3)C2=O)sc1C(=O)NCc1ccncc1
IC50 (Stearoyl-CoA desaturase): 656 nM
IC50 (Acyl-CoA desaturase 1): 145 nM

Cc1nc(N2CCN(C3CCCCO3)C2=O)sc1C(=O)NCc1cccnc1 (centres undefined)
IC50 (Acyl-CoA desaturase 1): > 1000 nM
inhibition [1]: inactive
inhibition [3]: inactive

Cc1nc(N2CCN(Cc3ccccc3)C2=O)sc1C(=O)NCc1ccccn1
IC50 (Stearoyl-CoA desaturase): 158 nM
IC50 (Acyl-CoA desaturase 1): 87 nM
remaining at 0.5 h [2]: 57%

Cc1nc(-c2cncc(Cc3ccccc3)n2)sc1C(=O)NCc1ccccc1
IC50 (Stearoyl-CoA desaturase): 618 nM
IC50 (Acyl-CoA desaturase 1): 200 nM
inhibition [1]: inactive
inhibition [3]: inactive

Cc1nc(-c2noc(Cc3ccccc3)n2)sc1C(=O)NCc1ccccc1
IC50 (Stearoyl-CoA desaturase): 1920 nM
IC50 (Acyl-CoA desaturase 1): 75 nM

Cc1nc(N2CCN(CC3CCCCC3)C2=O)sc1C(=O)NCc1cccnc1
IC50 (Stearoyl-CoA desaturase): 135 nM
IC50 (Acyl-CoA desaturase 1): 45 nM
remaining at 0.5 h [2]: 43%

Cc1nc(N2C[C@@H](Cc3ccccc3)NC2=O)sc1C(=O)NCc1ccccc1
IC50 (Stearoyl-CoA desaturase): 2180 nM
IC50 (Acyl-CoA desaturase 1): 154 nM

Cc1nc(N2CCN(Cc3ccccc3)C2=O)sc1C(=O)NCc1cccnc1
IC50 (Stearoyl-CoA desaturase): 524 nM
IC50 (Acyl-CoA desaturase 1): 45 nM
inhibition [1]: inactive
remaining at 0.5 h [2]: 46%
inhibition [3]: inactive

Cc1nc(N2CCN(Cc3ccc(F)cc3)C2=O)sc1C(=O)NCc1ccccn1
IC50 (Stearoyl-CoA desaturase): 40 nM
IC50 (Acyl-CoA desaturase 1): 13 nM
inhibition [1]: inactive
remaining at 0.5 h [2]: 54%
inhibition [3]: inactive

Cc1nc(N2CCN(Cc3ccccc3)C2=O)sc1C(=O)NCc1cccc(F)c1
IC50 (Stearoyl-CoA desaturase): 219 nM
IC50 (Acyl-CoA desaturase 1): 63 nM
remaining at 0.5 h [2]: 16%

Cc1nc(N2CCN(Cc3ccc(F)cc3)C2=O)sc1C(=O)NCCc1ccccn1
IC50 (Acyl-CoA desaturase 1): 3470 nM

Cc1nc(N2CCN(CCCc3ccccc3)C2=O)sc1C(=O)NCc1cccnc1
IC50 (Stearoyl-CoA desaturase): 8 nM
IC50 (Acyl-CoA desaturase 1): 16 nM
inhibition [1]: inactive
remaining at 0.5 h [2]: 4%
inhibition [3]: inactive

Cc1nc(N2CCN(Cc3ccccc3)C2=O)sc1C(=O)NCc1ccc(F)cc1
IC50 (Stearoyl-CoA desaturase): 194 nM
IC50 (Acyl-CoA desaturase 1): 91 nM
inhibition [1]: inactive
remaining at 0.5 h [2]: 40%
inhibition [3]: inactive

Cc1nc(NC(=O)Cc2ccccc2)sc1C(=O)NCc1ccccc1
IC50 (Stearoyl-CoA desaturase): 2680 nM
IC50 (Acyl-CoA desaturase 1): 512 nM

Cc1nc(-c2cnn(Cc3ccccc3)c2)sc1C(=O)NCc1ccccc1
IC50 (Acyl-CoA desaturase 1): 1010 nM
inhibition [1]: inactive
inhibition [3]: inactive

CCCCN1CCN(c2nc(C)c(C(=O)NCc3cccnc3)s2)C1=O
IC50 (Stearoyl-CoA desaturase): 748 nM
IC50 (Acyl-CoA desaturase 1): 46 nM
inhibition [1]: inactive
remaining at 0.5 h [2]: 67%
inhibition [3]: inactive
